Experiments:
Settings in all cases: stereoisomer not certain
[1] = molecular target: T1, UniProt Q8VGZ2
T1 sequence (whole entry): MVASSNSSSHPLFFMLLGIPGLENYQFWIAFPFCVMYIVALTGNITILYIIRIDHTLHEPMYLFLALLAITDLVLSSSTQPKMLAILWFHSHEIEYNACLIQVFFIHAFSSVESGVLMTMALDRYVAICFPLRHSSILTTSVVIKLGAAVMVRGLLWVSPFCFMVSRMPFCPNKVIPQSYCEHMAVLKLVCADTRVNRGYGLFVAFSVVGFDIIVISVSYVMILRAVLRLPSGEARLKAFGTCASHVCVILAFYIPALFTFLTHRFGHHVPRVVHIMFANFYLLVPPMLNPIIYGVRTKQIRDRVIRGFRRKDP
Summary of the method: (§1)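 Assay methods differ from source to source, frequently being transient luciferase assays in mammalian cell lines. For each receptor–molecule pair, the label responsive (active) applies when the original authors judged the measured signal statistically different from baseline, and non-responsive (inactive) applies otherwise.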

[2] = molecular target: T2, UniProt Q8VGZ7
T2 sequence (whole entry): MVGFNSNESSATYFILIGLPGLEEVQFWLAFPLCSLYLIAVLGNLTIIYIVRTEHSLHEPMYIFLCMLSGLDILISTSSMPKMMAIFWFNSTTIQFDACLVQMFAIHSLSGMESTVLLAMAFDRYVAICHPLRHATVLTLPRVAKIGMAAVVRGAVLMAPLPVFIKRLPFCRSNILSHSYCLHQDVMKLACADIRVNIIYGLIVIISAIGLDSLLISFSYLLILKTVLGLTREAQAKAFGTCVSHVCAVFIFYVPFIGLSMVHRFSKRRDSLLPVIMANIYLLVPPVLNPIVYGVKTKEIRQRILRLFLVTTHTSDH
Summary of the method: as §1

[3] = molecular target: T3, UniProt Q8VH16
T3 sequence (whole entry): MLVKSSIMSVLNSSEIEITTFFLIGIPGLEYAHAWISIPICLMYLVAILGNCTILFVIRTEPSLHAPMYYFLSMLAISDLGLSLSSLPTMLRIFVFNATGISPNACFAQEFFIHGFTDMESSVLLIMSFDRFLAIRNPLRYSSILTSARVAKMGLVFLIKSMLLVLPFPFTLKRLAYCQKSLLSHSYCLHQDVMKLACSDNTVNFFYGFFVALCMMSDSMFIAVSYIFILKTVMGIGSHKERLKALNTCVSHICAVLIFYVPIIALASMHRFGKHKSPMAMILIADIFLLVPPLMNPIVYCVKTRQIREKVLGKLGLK
Summary of the method: as §1

[4] = molecular target: T4, UniProt Q8VH20
T4 sequence (whole entry): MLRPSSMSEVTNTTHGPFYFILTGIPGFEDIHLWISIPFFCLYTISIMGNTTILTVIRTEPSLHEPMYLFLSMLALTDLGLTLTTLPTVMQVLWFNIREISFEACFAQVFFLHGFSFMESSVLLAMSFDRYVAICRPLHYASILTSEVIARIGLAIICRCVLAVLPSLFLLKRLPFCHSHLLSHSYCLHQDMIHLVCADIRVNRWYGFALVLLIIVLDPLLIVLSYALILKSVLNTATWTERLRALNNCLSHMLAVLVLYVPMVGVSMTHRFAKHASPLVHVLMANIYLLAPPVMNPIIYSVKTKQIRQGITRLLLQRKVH
Summary of the method: as §1

[5] = molecular target: T5, UniProt Q8VH21
T5 sequence (whole entry): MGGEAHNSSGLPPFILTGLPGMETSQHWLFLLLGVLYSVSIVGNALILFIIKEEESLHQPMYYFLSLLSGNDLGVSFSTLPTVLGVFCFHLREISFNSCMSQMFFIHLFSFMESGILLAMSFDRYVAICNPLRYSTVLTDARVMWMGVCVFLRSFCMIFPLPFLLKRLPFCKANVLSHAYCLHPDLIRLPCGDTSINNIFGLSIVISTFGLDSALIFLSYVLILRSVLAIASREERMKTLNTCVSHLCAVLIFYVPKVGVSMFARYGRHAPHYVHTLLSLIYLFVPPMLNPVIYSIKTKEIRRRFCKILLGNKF
Summary of the method: as §1

[6] = molecular target: T6, UniProt Q924H8
T6 sequence (whole entry): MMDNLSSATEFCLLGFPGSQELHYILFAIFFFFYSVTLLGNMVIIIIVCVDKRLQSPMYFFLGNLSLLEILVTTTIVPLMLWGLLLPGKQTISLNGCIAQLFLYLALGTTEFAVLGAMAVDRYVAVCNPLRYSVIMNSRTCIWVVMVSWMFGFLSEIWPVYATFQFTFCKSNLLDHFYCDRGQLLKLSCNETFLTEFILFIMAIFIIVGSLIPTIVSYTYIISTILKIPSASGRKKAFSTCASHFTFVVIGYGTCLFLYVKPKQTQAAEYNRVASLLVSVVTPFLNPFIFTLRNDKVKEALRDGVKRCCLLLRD
Summary of the method: as §1

[7] = molecular target: T7, UniProt Q8VH18
T7 sequence (whole entry): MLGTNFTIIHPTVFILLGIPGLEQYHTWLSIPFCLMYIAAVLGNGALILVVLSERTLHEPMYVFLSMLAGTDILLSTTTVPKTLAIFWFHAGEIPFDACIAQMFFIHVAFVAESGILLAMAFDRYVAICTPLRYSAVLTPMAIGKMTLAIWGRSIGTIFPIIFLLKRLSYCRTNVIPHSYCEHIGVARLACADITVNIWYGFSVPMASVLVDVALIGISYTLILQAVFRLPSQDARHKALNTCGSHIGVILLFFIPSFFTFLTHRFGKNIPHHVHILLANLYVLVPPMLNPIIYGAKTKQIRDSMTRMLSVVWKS
Summary of the method: as §1

[8] = molecular target: T8, UniProt Q9WU94
T8 sequence (whole entry): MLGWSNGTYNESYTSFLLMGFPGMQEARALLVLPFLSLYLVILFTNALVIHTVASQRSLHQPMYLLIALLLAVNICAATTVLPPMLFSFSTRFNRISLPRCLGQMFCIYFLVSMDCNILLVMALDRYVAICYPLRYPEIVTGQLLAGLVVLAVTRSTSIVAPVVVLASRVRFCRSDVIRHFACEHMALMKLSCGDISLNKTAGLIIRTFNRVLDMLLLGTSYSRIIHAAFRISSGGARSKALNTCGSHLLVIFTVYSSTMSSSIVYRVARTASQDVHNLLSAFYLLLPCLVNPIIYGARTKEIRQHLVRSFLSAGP
Summary of the method: as §1

[9] = molecular target: T9, UniProt Q920P2
T9 sequence (whole entry): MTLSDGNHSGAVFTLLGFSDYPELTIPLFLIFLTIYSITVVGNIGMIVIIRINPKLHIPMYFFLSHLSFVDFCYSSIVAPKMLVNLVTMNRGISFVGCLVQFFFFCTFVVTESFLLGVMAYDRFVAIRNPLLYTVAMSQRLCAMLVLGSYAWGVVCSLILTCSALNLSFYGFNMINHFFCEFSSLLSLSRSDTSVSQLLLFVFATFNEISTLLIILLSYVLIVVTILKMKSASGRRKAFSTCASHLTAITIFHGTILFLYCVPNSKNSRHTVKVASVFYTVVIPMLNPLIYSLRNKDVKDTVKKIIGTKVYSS
Summary of the method: as §1

[10] = molecular target: UniProt Q9EQB5
Summary of the method: as §1

Measured: odorant receptor agonist call

UniProt Q9EQB5, sequence (Q9EQB5 as listed by the source): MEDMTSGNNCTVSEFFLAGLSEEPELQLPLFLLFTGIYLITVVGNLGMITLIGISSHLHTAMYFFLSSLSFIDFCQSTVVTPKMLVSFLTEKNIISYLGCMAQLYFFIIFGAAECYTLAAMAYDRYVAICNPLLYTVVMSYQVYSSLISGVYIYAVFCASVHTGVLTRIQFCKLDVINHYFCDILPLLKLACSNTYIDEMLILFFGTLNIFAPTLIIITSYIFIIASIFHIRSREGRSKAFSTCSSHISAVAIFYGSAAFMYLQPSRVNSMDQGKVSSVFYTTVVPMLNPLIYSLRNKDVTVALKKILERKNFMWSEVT

CC=Cc1ccc(OC)cc1
inactive: [1] | [2] | [3] | [4] | [5] | [6]

O=C(OCc1ccccc1)c1ccccc1O
inactive: [1] | [2] | [3] | [4] | [5] | [6]

CCCCCOC(=O)CC
inactive: [1] | [2] | [3] | [4] | [5] | [6]

CCCCCCCOC(=O)C(C)C
inactive: [1] | [2] | [3] | [4] | [5] | [6]

CCCC=O
inactive: [1] | [2] | [3] | [4] | [5] | [6]

CCOC(=O)CC(C)C
inactive: [1] | [2] | [3] | [4] | [5] | [6]

CCc1ccccc1O
inactive: [1] | [2] | [3] | [4] | [5] | [6]

CCCCCCCCCCCO
inactive: [1] | [2] | [3] | [4] | [5] | [6]

CCCCCC=CCCC=O
active: [1] | [4]
inactive: [2] | [3] | [5] | [6]

CCc1nccnc1CC
inactive: [1] | [2] | [3] | [4] | [5] | [6]

CCCCCC(=Cc1ccccc1)C(OC)OC
inactive: [1] | [2] | [3] | [4] | [5] | [6]

C=CC(=C)CCC=C(C)CCC=C(C)C
inactive: [1] | [2] | [3] | [4] | [5] | [6]

CC=C(C)C=O
inactive: [1] | [2] | [3] | [4] | [6]
active: [5]

CCCCCCCCC=CC=O
inactive: [1] | [2] | [3] | [4] | [5] | [6]

CCCO
inactive: [1] | [2] | [3] | [4] | [5] | [6]

C=CC(C)=CCC=C(C)CCC=C(C)C
inactive: [1] | [2] | [3] | [4] | [5] | [6]

CCCCCCC(=O)OCCCC
inactive: [1] | [2] | [3] | [4] | [5] | [6]

Cc1ccc(C(C)C)cc1
inactive: [1] | [2] | [3] | [4] | [5] | [6]

CCCCCCC(C)O (stereo not given)
inactive: [1] | [2] | [3] | [4] | [5] | [6]

Cc1ccc2c(c1)OCC(=O)CO2
inactive: [1] | [2] | [3] | [4] | [5] | [6]

CCCCOC(=O)CCC
inactive: [7] | [8]

COc1cc(C=O)cc(OC)c1O
inactive: [9]

CC(C=O)Cc1ccc(C(C)(C)C)cc1 (stereo not given)
inactive: [9]

CC1CCCCCCCCCCCCC(=O)C1 (stereo not given)
inactive: [10]

Source: the M2OR odorant receptor database
